Bridge positions count the residues as written; N and C are the ends. Square brackets hold non-standard residues; d marks the D form. Peptide text beside a SMILES is read from it. * marks the point of attachment. Phe(4-NO2) = N[C@@H](Cc1ccc([N+](=O)[O-])cc1)C(=O)O; X1 = Cc1cc(C(N)=O)cc(C)c1C[C@H](C)C(=O)*; Phe(4-F) = N[C@@H](Cc1ccc(F)cc1)C(=O)O; d2Nal = N[C@H](Cc1ccc2ccccc2c1)C(=O)O; Dmt = Cc1cc(O)cc(C)c1C[C@H](N)C(=O)O; dPen = CC(C)(S)[C@@H](N)C(=O)O; Pen = CC(C)(S)[C@H](N)C(=O)O; Sar = CNCC(=O)O
Legend:
[1] = target: Mu-type opioid receptor (Cavia porcellus) (UniProt P97266); test: (§1) Antagonist activity against mu opioid receptor in guinea pig ileum assessed as effect on TAPP-induced response; format: functional, tissue-based
Outline: (§2)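 Isolated tissue bioassays: mu and kappa antagonism measured in guinea pig ileum, delta antagonism in mouse vas deferens. Antagonist potency expressed as Ke (nM).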

[2] = target: Kappa-type opioid receptor (Cavia porcellus) (UniProt P41144); test: Antagonist activity against kappa opioid receptor in guinea pig ileum assessed as effect on U50488-induced response; format: functional, tissue-based; outline: as §2
[3] = target: Delta-type opioid receptor (Mus musculus) (UniProt P32300); test: (§3) Antagonist activity against delta opioid receptor in mouse vas deference assessed as effect on DPDPE-induced response; format: functional; outline: as §2
Mu-type opioid receptor [4] = target: Mu-type opioid receptor (Rattus norvegicus, UniProt P33535); test: Displacement of [3H]DAMGO from mu opioid receptor in rat brain membrane; format: cell membranes
Outline: (§4)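 Opioid receptor binding in rat brain membrane preparations. Affinity expressed as Ki (nM).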

[5] = target: Kappa-type opioid receptor (Cavia porcellus, UniProt P41144); test: Displacement of [3H]U69593 from kappa opioid receptor in guinea pig brain membrane; format: cell membranes
[6] = target: Delta-type opioid receptor (Rattus norvegicus, UniProt P33533); test: Displacement of [3H]DSLET from delta opioid receptor in rat brain membrane; format: cell membranes; outline: as §4
Mu-type opioid receptor [7] = target: Mu-type opioid receptor (Cavia porcellus, UniProt P97266); test: as §1; format: functional, tissue-based; outline: as §2
[8] = target: Delta-type opioid receptor (Mus musculus, UniProt P32300); test: as §3; format: functional; outline: as §2
Chain of Delta-type opioid receptor (Mus musculus, UniProt P32300) (P32300 whole entry): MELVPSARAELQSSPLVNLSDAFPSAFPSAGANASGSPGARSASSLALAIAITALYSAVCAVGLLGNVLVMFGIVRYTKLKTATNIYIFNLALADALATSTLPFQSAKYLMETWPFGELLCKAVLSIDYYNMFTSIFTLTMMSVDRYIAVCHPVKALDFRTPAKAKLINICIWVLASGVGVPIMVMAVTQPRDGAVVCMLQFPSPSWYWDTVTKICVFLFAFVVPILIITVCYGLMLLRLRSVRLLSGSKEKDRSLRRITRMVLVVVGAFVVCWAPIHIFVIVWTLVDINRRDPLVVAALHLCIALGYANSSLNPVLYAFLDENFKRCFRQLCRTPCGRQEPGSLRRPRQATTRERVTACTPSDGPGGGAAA

Chain of Delta-type opioid receptor (Mus musculus) (P32300 whole entry): as above
Chain of Kappa-type opioid receptor (P41144 whole entry): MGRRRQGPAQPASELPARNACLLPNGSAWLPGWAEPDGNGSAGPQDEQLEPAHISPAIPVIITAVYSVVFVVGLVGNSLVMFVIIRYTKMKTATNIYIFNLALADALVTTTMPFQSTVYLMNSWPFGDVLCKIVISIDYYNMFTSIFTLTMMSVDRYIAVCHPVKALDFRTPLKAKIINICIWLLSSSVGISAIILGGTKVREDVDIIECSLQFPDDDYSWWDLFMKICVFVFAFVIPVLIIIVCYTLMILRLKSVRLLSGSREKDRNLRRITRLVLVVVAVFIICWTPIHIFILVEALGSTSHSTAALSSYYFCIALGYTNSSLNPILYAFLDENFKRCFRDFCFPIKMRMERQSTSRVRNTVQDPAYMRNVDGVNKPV
Chain of Kappa-type opioid receptor (Cavia porcellus) (P41144 whole entry): as above
Chain of Mu-type opioid receptor (Cavia porcellus, UniProt P97266) (P97266 whole entry): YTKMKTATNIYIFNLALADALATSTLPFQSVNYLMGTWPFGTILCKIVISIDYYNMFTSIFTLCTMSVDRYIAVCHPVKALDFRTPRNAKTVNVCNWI
Chain of Mu-type opioid receptor (Cavia porcellus) (P97266 whole entry): as above
Chain of Mu-type opioid receptor (Rattus norvegicus, UniProt P33535) (P33535 whole entry): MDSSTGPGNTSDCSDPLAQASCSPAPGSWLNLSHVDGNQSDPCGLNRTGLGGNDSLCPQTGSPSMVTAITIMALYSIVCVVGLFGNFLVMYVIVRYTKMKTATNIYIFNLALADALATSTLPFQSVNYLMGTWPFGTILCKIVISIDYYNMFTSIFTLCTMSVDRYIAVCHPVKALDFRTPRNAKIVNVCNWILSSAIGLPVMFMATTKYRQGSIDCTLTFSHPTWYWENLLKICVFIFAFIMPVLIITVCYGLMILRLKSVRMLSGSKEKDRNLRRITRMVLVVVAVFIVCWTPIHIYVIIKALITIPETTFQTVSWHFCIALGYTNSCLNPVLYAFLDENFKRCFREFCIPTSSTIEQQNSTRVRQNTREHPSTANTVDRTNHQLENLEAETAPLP
Chain of Delta-type opioid receptor (Rattus norvegicus, UniProt P33533) (P33533 whole entry): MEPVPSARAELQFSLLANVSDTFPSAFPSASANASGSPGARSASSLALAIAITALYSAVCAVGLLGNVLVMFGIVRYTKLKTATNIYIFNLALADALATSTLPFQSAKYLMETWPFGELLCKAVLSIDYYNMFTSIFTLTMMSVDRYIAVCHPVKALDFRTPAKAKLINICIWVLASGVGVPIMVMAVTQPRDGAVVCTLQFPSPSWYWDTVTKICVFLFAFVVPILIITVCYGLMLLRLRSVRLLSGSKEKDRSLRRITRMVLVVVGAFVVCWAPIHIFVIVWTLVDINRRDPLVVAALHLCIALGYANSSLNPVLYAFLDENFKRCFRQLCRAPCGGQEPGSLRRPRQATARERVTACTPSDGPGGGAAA

Row | Compound | Ke [1] | Ke [2] | Ke [3] | Ki [5] | Ki (Mu-type opioid receptor [7]) | further results
1 | Cc1cc(O)cc(C)c1C[C@H](C)C(=O)N[C@H]1C(=O)NCC(=O)N[C@@H](Cc2ccc(F)cc2)C(=O)N[C@H](C(=O)N[C@@H](Cc2ccccc2)C(=O)O)C(C)(C)SSC1(C)C | 668 nM | 4370 nM | 0.785 nM | 3710 nM | – | Ki (Mu-type opioid receptor [4]): 406 nM; Ki [6]: 2.32 nM
2 | Cc1cc(O)cc(C)c1C[C@H](N)C(=O)N1CCC[C@H]1C(=O)N[C@@H](Cc1ccccc1)C(=O)N[C@H](Cc1ccc2ccccc2c1)C(N)=O [ANTANAL-2] (H-[Dmt]PF[d2Nal]-NH2) | – | – | – | – | 1.52 nM | –
3 | Cc1cc(O)cc(C)c1C[C@H](N)C(=O)N1CCC[C@H]1C(=O)N[C@@H](Cc1c[nH]c2ccccc12)C(=O)N[C@H](Cc1ccc2ccccc2c1)C(N)=O [ANTANAL-1] (H-[Dmt]PW[d2Nal]-NH2) | – | – | – | – | 2.38 nM | –
4 | C[C@@H](O)[C@H](NC(=O)[C@H]1NC(=O)[C@H]([C@@H](C)O)NC(=O)[C@H](CCCN)NC(=O)[C@@H](Cc2c[nH]c3ccccc23)NC(=O)[C@H](Cc2ccc(O)cc2)NC(=O)[C@@H](NC(=O)[C@H](N)Cc2ccccc2)CSSC1(C)C)C(N)=O | – | – | – | – | – | IC50 (Mu-type opioid receptor [7]): 2.8 nM
5 | CC[C@H](C)[C@H](NC(=O)[C@H](CCCNC(=N)N)NC(=O)[C@H](CCCNC(=N)N)NC(=O)[C@H](CC(C)C)NC(=O)[C@H](Cc1ccccc1)NC(=O)CNC(=O)CNC(=O)[C@@H](C)Cc1c(C)cc(C(N)=O)cc1C)C(=O)N[C@@H](CCCNC(=N)N)C(=O)N1CCC[C@H]1C(=O)N[C@@H](CCCCN)C(N)=O | 401 nM | 5.96 nM | 843 nM | 26 nM | – | Ki (Mu-type opioid receptor [4]): 29.6 nM; Ki [6]: 27.2 nM
6 | Cc1cc(O)cc(C)c1C[C@H](N)C(=O)N(C)CC(=O)N[C@@H](Cc1ccccc1)C(=O)N[C@H](Cc1ccc2ccccc2c1)C(N)=O (H-[Dmt][Sar]F[d2Nal]-NH2) | 2.34 nM | – | 305 nM | – | – | –
7 | Cc1cc(C(N)=O)cc(C)c1C[C@H](C)C(=O)N[C@H]1C(=O)NCC(=O)N[C@@H](Cc2ccc(F)cc2)C(=O)N[C@H](C(=O)N[C@@H](Cc2ccccc2)C(=O)O)C(C)(C)SSC1(C)C (X1-[dPen]G[Phe(4-F)][Pen]F-OH; disulfide 1-4) | 1170 nM | 9980 nM | 0.326 nM | – | – | –
8 | Cc1cc(C(N)=O)cc(C)c1C[C@H](C)C(=O)N[C@@H]1CSSC[C@H](C(N)=O)NC(=O)[C@H](Cc2ccc([N+](=O)[O-])cc2)NC(=O)CNC1=O (X1-[dC]G[Phe(4-NO2)][dC]-NH2; disulfide 1-4) | 1.24 nM | 18.9 nM | 9.78 nM | – | – | –
9 | Cc1cc(O)cc(C)c1C[C@H](C)C(=O)N[C@@H]1CSSC[C@H](C(N)=O)NC(=O)[C@H](Cc2ccc([N+](=O)[O-])cc2)NC(=O)CNC1=O | 1.48 nM | 6.41 nM | 3.48 nM | 92.8 nM | – | –
10 | Cc1cc(O)cc(C)c1CCC(=O)N[C@@H]1CCCCNC(=O)NC[C@@H](C(N)=O)NC(=O)[C@H](Cc2ccccc2)NC(=O)CNC1=O | – | – | – | – | 15.5 nM | Ki [8]: 273 nM
